Measurements from ChEMBL document CHEMBL1131301, “Tyrosine kinase inhibitors. 14. Structure-activity relationships for methylamino-substituted derivatives of 4-[(3-bromophenyl)amino]-6-(methylamino)-pyrido[3,4-d]pyrimidine (PD 158780), a potent and specific inhibitor of the tyrosine kinase activity of receptors for the EGF family of growth factors” (J Med Chem, 1998).
In brackets after ≈: the same amount, converted by molar mass.

How the values were obtained:
Mus musculus [1] = assay: Ratio of treated and control EGFR median tumor mass*100% in mice at 25 mg/kg ip dose, days 1-15 administration; assay type: functional; conditions: route intraperitoneal
In short: (§1)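 Nude mice (NCr nu/nu, 18-22 g) were randomized and implanted sc with tumor fragments in the right axilla on day 0. Tumor lines were A431 epidermoid, NIH 3T3 fibroblasts transfected with human EGFR, and MCF-7 breast. Dosing was ip or oral, by average cage weight, with 6 mice/dose group. Vehicle was 6% dimethylacetamide/94% 50 mM sodium lactate pH 4.0 (suspension), or isethionate salt in water.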

A-431 [2] = assay: Weight change in A431 tumor bearing mice at 25 mg/kg ip dose, days 7-21 administration; assay type: functional; conditions: route intraperitoneal
Mus musculus [3] = assay: Ratio of treated and control EGFR median tumor mass*100% in mice at 200 mg/kg peroral dose, days 1-15 administration; assay type: functional; conditions: route oral; in short: as §1
A-431 [4] = assay: Ratio of treated and control A431 median tumor mass*100% in mice at 25 mg/kg peroral dose, days 7-21 administration; assay type: functional; conditions: route intraperitoneal, in the assay text read “intraperitoneal” for “peroral”; in short: as §1
Mus musculus [5] = assay: Difference in days for treated (T) and control (C) EGFR tumor fragments to reach 750 mg in mice at 25 mg/kg ip dose, administration days 1-15; assay type: functional; conditions: route intraperitoneal
[6] = target: Fibroblast growth factor receptor (Homo sapiens, UniProt P22607+P11362+P22455+P21802); assay: Inhibition of fibroblast growth factor receptor(FGFR); assay type: protein assay
A-431 [7] = assay: Difference in days for treated (T) and control (C) A431 tumor fragments to reach 750 mg in mice at 25 mg/kg intraperitoneal dose, administration days 7-21
A-431 [8] = assay: Net reduction in A431 tumor burden between the first and last treatments in mice at 25 mg/kg ip dose, days 7-21 administration; assay type: functional; conditions: route intraperitoneal
In short: (§2)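 NCr nu/nu nude mice (18-22 g) were randomized and implanted sc with A431 epidermoid, human-EGFR-transfected NIH 3T3 fibroblast, or MCF-7 breast tumor fragments in the right axilla on day 0. Dosing was ip or oral, by average cage weight, with 6 mice per dose group. Log net cell kill is the net reduction in tumor burden between the first and last treatments.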

Mus musculus [9] = assay: Weight change of EGFR tumor bearing mice at 25 mg/kg ip dose, days 1-15 administration; conditions: route intraperitoneal
[10] = Inhibition of Platelet-derived growth factor receptor (PDGFR)
[11] = target: T1, Epidermal growth factor receptor (Homo sapiens, UniProt P00533); assay: Inhibition of autophosphorylation of epidermal growth factor receptor in A431 cells in culture
T1 sequence (P00533 whole entry): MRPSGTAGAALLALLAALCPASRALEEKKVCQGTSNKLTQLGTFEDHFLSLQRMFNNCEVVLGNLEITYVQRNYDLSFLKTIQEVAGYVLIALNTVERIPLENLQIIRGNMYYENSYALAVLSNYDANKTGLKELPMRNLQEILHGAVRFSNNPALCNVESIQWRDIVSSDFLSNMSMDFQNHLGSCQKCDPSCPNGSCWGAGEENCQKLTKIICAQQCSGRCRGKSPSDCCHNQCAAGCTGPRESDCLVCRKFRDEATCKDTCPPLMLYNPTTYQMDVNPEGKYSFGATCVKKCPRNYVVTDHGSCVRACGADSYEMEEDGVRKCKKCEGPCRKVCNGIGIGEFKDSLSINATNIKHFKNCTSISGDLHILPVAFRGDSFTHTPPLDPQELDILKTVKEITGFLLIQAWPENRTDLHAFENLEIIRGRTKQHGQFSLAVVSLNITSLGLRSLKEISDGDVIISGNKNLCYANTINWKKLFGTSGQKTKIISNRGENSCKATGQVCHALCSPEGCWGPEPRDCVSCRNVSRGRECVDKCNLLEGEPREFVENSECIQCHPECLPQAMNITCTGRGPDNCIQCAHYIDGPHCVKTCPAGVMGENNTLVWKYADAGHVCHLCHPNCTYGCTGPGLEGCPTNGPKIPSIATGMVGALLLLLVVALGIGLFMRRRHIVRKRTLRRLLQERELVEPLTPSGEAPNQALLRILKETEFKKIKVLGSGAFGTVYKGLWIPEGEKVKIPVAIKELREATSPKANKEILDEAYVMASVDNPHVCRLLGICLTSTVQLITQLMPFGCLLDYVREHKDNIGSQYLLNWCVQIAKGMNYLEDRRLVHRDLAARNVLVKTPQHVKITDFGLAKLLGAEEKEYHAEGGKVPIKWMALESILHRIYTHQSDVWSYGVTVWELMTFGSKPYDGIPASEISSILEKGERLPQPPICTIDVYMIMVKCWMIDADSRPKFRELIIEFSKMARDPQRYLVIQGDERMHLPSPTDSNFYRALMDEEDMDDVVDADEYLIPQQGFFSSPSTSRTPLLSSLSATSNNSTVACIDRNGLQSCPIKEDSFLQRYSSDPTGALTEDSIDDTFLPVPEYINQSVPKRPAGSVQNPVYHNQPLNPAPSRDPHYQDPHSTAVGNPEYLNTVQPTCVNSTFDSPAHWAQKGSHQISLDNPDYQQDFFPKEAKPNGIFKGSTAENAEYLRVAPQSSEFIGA

Mus musculus [12] = assay: Net reduction in EGFR tumor burden between the first and last treatments in mice at 200 mg/kg peroral dose, days 1-15 administration; assay type: functional; conditions: route oral; in short: as §2
Mus musculus [13] = assay: Difference in days for treated (T) and control (C) EGFR tumor fragments to reach 750 mg in mice at 200 mg/kg peroral dose, administration days 1-15; assay type: functional; conditions: route oral
[14] = Aqueous solubility ([…] degree C); assay type: physicochemical
[15] = target: Proto-oncogene tyrosine-protein kinase Src (Homo sapiens, UniProt P12931); assay: Inhibition of c-Src tyrosine kinase
Chain of Proto-oncogene tyrosine-protein kinase Src (P12931 2-536 limits assumed): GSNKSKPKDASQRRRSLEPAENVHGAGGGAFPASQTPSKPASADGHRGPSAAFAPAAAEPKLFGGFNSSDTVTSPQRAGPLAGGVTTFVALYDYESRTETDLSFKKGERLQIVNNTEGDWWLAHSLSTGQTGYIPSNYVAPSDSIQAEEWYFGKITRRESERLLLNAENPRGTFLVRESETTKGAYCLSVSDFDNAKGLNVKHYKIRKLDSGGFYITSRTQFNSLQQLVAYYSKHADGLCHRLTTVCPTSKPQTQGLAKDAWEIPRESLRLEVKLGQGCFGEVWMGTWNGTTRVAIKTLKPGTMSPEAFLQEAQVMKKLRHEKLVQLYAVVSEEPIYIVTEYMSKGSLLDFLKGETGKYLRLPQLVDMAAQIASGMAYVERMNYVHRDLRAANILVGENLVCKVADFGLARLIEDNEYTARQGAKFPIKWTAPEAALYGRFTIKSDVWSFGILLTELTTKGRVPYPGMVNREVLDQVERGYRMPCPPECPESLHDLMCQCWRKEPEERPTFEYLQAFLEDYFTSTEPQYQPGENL

Mus musculus [16] = assay: Weight change of EGFR tumor bearing mice at 200 mg/kg peroral dose, days 1-15 administration; assay type: functional, organism-based; set-up: dose 200 mg/kg
[17] = target: T1, Epidermal growth factor receptor; assay: (§3) Inhibition of tyrosine/glutamic acid copolymer phosphorylation by epidermal growth factor receptor prepared of human A431
[18] = target: T1, Epidermal growth factor receptor; assay: Inhibition of EGF-dependent autophosphorylation of EGF-R in A431 cells
[19] = target: Receptor tyrosine-protein kinase erbB-2 (Homo sapiens, UniProt P04626); assay: Inhibition of heregulin-dependent autophosphorylation of ErbB2 receptor in MDA-MB-453 cells; assay type: functional, cell-based
Chain of Receptor tyrosine-protein kinase erbB-2 (P04626 whole entry): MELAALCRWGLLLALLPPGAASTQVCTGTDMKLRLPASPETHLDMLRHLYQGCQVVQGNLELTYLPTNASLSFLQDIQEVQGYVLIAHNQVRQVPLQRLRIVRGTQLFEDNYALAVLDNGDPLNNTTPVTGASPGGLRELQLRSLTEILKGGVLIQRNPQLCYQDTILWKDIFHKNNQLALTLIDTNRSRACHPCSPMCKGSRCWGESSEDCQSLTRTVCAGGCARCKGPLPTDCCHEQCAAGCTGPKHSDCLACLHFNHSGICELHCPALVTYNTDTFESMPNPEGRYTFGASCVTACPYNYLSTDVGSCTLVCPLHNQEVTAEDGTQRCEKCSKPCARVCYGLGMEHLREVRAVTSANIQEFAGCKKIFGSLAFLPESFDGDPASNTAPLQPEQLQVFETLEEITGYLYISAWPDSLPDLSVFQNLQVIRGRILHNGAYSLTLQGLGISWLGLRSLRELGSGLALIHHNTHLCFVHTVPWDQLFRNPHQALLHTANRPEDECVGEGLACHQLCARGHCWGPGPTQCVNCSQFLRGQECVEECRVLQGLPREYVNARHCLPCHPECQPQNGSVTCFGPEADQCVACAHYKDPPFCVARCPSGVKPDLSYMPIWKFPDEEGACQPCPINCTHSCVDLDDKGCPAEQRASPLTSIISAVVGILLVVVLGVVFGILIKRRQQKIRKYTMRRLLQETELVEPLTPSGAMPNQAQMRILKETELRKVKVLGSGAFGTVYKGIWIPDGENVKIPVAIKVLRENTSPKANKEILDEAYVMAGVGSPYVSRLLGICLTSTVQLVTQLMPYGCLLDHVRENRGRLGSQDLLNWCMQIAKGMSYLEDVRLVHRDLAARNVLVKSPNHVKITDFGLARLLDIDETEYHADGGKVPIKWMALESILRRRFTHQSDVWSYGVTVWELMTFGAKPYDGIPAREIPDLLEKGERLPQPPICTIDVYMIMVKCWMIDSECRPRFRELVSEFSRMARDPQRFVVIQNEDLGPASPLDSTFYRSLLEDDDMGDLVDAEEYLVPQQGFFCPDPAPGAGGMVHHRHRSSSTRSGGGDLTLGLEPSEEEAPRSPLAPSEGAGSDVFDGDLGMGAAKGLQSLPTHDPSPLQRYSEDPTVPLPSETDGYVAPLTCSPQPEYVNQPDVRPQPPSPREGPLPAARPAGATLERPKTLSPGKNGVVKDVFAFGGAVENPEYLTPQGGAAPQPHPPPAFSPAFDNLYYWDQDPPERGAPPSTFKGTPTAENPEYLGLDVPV

Mus musculus [20] = assay: Net reduction in EGFR tumor burden between the first and last treatments in mice at 25 mg/kg ip dose, days 1-15 administration; assay type: functional; conditions: route intraperitoneal; in short: as §2
[21] = target: T1, Epidermal growth factor receptor; assay: as §3; remark: listed apart in the source
Insulin receptor = Insulin receptor (Homo sapiens, UniProt P06213); assay: Inhibition of insulin receptor(IR)
Chain of Insulin receptor (P06213 28-758 limits assumed): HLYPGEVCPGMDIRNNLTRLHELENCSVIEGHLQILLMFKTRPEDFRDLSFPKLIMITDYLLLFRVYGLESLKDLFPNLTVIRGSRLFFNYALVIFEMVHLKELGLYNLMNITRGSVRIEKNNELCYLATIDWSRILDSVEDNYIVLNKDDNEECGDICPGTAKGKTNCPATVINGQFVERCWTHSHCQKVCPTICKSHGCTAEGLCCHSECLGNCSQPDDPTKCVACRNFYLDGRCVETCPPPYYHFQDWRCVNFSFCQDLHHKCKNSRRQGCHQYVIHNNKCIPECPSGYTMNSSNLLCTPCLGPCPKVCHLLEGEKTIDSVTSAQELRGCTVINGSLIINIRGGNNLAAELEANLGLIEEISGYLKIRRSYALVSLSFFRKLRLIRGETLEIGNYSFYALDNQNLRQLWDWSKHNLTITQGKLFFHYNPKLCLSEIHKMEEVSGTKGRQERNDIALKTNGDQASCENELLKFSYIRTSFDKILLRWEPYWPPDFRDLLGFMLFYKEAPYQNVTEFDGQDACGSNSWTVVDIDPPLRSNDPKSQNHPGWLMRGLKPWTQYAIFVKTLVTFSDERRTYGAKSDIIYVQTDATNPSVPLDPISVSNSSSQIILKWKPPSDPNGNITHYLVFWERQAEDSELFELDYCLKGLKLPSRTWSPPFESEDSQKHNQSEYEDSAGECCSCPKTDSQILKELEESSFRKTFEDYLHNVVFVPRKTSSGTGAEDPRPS
Chain of Insulin receptor (P06213 763-1382 limits assumed): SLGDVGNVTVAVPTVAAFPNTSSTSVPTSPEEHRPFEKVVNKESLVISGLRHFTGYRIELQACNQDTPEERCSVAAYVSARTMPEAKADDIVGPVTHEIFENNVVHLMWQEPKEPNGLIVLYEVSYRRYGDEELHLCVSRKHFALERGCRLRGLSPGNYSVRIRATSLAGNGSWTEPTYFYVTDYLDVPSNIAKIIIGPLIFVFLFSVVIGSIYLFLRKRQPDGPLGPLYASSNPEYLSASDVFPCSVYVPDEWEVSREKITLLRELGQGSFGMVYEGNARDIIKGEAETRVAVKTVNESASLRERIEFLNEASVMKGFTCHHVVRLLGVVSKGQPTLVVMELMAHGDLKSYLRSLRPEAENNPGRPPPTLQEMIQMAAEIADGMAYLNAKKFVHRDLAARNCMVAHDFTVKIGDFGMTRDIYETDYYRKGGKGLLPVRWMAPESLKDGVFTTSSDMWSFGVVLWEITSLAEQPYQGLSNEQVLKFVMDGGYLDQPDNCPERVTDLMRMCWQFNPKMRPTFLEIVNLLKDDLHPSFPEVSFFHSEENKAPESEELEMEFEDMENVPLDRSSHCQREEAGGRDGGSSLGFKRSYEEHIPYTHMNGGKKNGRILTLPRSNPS

SK-OV-3 [22] = assay: Difference in days for treated (T) and control (C) SKOV-3 tumor fragments to reach 750 mg in mice at 25 mg/kg ip dose, administration days 10-14,17-21,24-28; assay type: functional; conditions: route intraperitoneal
A-431 [23] = assay: Ratio of treated and control A431 median tumor mass*100% in mice at 12 mg/kg peroral dose, days 7-21 administration; assay type: functional; conditions: route intraperitoneal, in the assay text read “intraperitoneal” for “peroral”; in short: as §1
A-431 [24] = assay: Difference in days for treated (T) and control (C) A431 tumor fragments to reach 750 mg in mice at 12 mg/kg peroral dose, administration days 7-21; assay type: functional; conditions: route intraperitoneal, in the assay text read “intraperitoneal” for “peroral”; in short: as §1
MCF7 [25] = assay: Difference in days for treated (T) and control (C) MCF-7 tumor fragments to reach 750 mg in mice at 25 mg/kg ip dose, administration days 1-15; assay type: functional; conditions: route intraperitoneal
Mus musculus [26] = assay: Ratio of treated and control EGFR median tumor mass*100% in mice at 400 mg/kg peroral dose, days 1-15 administration; assay type: functional; conditions: route oral; in short: as §1
Mus musculus [27] = assay: Difference in days for treated (T) and control (C) EGFR tumor fragments to reach 750 mg in mice at 400 mg/kg peroral dose, administration days 1-15; assay type: functional; conditions: route oral
A-431 [28] = assay: WWeight change in A431 tumor bearing mice at 25 mg/kg ip dose, days 13-26 administration; assay type: functional; conditions: route intraperitoneal
SK-OV-3 [29] = assay: Weight change in SKOV-3 tumor bearing mice at 25 mg/kg ip dose, days 10-14,17-21,24-28 administration; assay type: functional; conditions: route intraperitoneal
A-431 [30] = assay: Difference in days for treated (T) and control (C) A431 tumor fragments to reach 750 mg in mice at 25 mg/kg peroral dose, administration days 7-21; assay type: functional; conditions: route oral
Mus musculus [31] = assay: Weight change of EGFR tumor bearing mice at 25 mg/kg ip dose, days 1-15 administration; assay type: functional; conditions: route intraperitoneal
A-431 [32] = assay: Net reduction in A431 tumor burden between the first and last treatments in mice at 12 mg/kg ip dose, days 7-21 administration; assay type: functional; conditions: route intraperitoneal; in short: as §2
SK-OV-3 [33] = assay: Ratio of treated and control SKOV-3 median tumor mass*100% in mice at 25 mg/kg ip dose, days 10-14,17-21,24-28 administration; assay type: functional; conditions: route intraperitoneal
Mus musculus [34] = assay: Weight change of EGFR tumor bearing mice at 400 mg/kg peroral dose, days 1-15 administration; assay type: functional; conditions: route oral
MCF7 [35] = assay: Weight change in MCF-7 tumor bearing mice at 25 mg/kg ip dose, days 1-15 administration; assay type: functional
A-431 [36] = assay: Ratio of treated and control A431 median tumor mass*100% in mice at 25 mg/kg peroral dose, days 13-26 administration; assay type: functional, Mus musculus; conditions: route intraperitoneal, in the assay text read “intraperitoneal” for “peroral”; in short: as §1
Mus musculus [37] = assay: Net reduction in EGFR tumor burden between the first and last treatments in mice at 400 mg/kg peroral dose, days 1-15 administration; assay type: functional; conditions: route oral; in short: as §2
A-431 [38] = assay: Weight change in A431 tumor bearing mice at 12 mg/kg ip dose, days 7-21 administration; assay type: functional; conditions: route intraperitoneal
MCF7 [39] = assay: Net reduction in MCF-7 tumor burden between the first and last treatments in mice at 25 mg/kg ip dose, days 1-15 administration; assay type: functional; conditions: route intraperitoneal; in short: as §2
[40] = target: T1, Epidermal growth factor receptor; assay: Inhibit of phosphorylation of a tyrosine/glutamic acid copolymer by epidermal growth factor receptor prepared from human A431 carcinoma cell vesicles by immunoaffinity chromatography.
A-431 [41] = assay: Net reduction in A431 tumor burden between the first and last treatments in mice at 25 mg/kg ip dose, administration days 13-26; assay type: functional; conditions: route intraperitoneal; in short: as §2
MCF7 [42] = assay: Ratio of treated and control MCF-7 median tumor mass*100% in mice at 25 mg/kg ip dose, days 1-15 administration; assay type: functional; conditions: route intraperitoneal; in short: as §1

## CN(C)CCNc1cc2c(Nc3cccc(Br)c3)ncnc2cn1
Mus musculus [1]
  T/C: 43%
A-431 [2]
  Weight change: -1.4 g
Mus musculus [3]
  T/C: 47%
A-431 [4]
  T/C: 66%
Mus musculus [5]
  T-C: 3.3 days
[6]
  IC50: > 50000 nM
A-431 [7]
  T-C: 4.7 days
A-431 [8]
  Net cell kill: -0.5 log10
Mus musculus [9]
  Weight change: -1.1 g
[10]
  IC50: > 50000 nM
[11]
  IC50: 43 nM
Mus musculus [12]
  Net cell kill: -1.3 log10
Mus musculus [13]
  T-C: 1.1 days
[14]; buffer
  S: > 48 mM
[15]
  IC50: > 50000 nM
Mus musculus [16]
  Weight change: Weight gain
[17]
  IC50: 1.1 nM
[18]
  IC50: 43 nM
[19]
  IC50: 379 nM
Mus musculus [20]
  Net cell kill: -1 log10
[21]
  IC50: 1.1 nM
Insulin receptor
  IC50: > 50000 nM

## Brc1cccc(Nc2ncnc3cnc(NCCN4CCOCC4)cc23)c1
Mus musculus [1]
  T/C: 77%
SK-OV-3 [22]
  T-C: 0 days
A-431 [23]
  T/C: 93%
A-431 [24]
  T-C: 1.9 days
Mus musculus [5]
  T-C: 1.2 days
[6]
  IC50: > 50000 nM
MCF7 [25]
  T-C: 11.7 days
Mus musculus [26]
  T/C: 15%
Mus musculus [27]
  T-C: 2.8 days
A-431 [28]
  Weight change: -1.1 g
SK-OV-3 [29]
  Weight change: -2.1 g
A-431 [30]
  T-C: 2.1 days
Mus musculus [31]
  Weight change: -1.3 g
A-431 [32]
  Net cell kill: -0.7 log10
SK-OV-3 [33]
  T/C: 100%
Mus musculus [34]
  Weight change: -2 g
MCF7 [35]
  Weight change: Weight gain
A-431 [36]
  T/C: 98%
[10]
  IC50: > 50000 nM
[11]
  IC50: 7.9 nM
Mus musculus [37]
  Net cell kill: -1.1 log10
A-431 [38]
  Weight change: -0.2 g
[14]; water, read-out: S
  solubility: 10 mM (≈ 4290 µg/mL)
[15]
  IC50: > 50000 nM
MCF7 [39]
  Net cell kill: -0.1 log10
[17]
  IC50: 0.7 nM
[18]
  IC50: 7.9 nM
[40]
  IC50: 0.65 nM
[19]
  IC50: 219 nM
Mus musculus [20]
  Net cell kill: -1.2 log10
A-431 [41]
  Net cell kill: -0.3 log10
Insulin receptor
  IC50: > 50000 nM
MCF7 [42]
  T/C: 34%
